Data from ChEMBL document CHEMBL1140794, “Discovery of 3-aryl-3-methyl-1H-quinoline-2,4-diones as a new class of selective 5-HT6 receptor antagonists” (Bioorg Med Chem Lett, 2008).
Each block holds one compound with its values, some of them ahead of it.

Key:
[1] = target: T1, 5-hydroxytryptamine receptor 6 (Homo sapiens, UniProt P50406); assay: Displacement of [3H]LSD from human cloned 5HT6 receptor expressed in HEK293 cells; format: cell-based
[2] = target: T2, 5-hydroxytryptamine receptor 1A (Homo sapiens, UniProt P08908); assay: Displacement of [3H]8-OH-DPAT from human cloned 5HT1A receptor
T2 sequence (P08908 whole entry): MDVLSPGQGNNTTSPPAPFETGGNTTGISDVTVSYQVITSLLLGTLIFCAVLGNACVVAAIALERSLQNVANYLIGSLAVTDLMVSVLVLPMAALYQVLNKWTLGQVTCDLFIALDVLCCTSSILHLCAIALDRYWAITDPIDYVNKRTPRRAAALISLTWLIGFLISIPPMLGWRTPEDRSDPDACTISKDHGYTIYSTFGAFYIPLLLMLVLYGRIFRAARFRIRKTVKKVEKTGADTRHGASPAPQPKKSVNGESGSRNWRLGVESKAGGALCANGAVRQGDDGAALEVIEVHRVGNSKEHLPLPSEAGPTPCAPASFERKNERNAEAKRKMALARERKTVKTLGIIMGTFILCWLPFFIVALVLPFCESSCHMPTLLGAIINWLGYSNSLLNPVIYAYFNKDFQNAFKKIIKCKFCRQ

[3] = target: T3, D(4) dopamine receptor (Homo sapiens, UniProt P21917); assay: Displacement of [3H]spiperone from human cloned dopamine D4 receptor
T3 sequence (P21917 whole entry): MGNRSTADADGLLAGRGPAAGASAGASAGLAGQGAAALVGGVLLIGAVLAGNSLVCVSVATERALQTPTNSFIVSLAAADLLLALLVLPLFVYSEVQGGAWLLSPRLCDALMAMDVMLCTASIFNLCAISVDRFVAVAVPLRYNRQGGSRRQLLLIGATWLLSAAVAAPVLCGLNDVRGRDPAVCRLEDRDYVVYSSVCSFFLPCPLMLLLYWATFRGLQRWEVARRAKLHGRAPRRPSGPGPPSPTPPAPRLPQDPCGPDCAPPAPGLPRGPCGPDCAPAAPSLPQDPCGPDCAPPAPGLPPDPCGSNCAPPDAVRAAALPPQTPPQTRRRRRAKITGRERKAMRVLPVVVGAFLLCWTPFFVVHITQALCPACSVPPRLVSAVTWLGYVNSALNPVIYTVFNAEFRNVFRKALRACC

[4] = target: D(3) dopamine receptor (Homo sapiens, UniProt P35462); assay: Displacement of [3H]spiperone from human cloned dopamine D3 receptor
[5] = target: 5-hydroxytryptamine receptor 2A (Homo sapiens, UniProt P28223); assay: Displacement of [3H]ketanserin from human cloned 5HT2A receptor
[6] = target: 5-hydroxytryptamine receptor 7 (Homo sapiens, UniProt P34969); assay: Displacement of [3H]LSD from human cloned 5HT7 receptor
[7] = target: D(1A) dopamine receptor (Homo sapiens, UniProt P21728); assay: Displacement of [3H]SCH-23390 from human cloned dopamine D1 receptor
[8] = target: D(2) dopamine receptor (Homo sapiens, UniProt P14416); assay: Displacement of [3H]spiperone from human cloned dopamine D2 receptor
[9] = target: T4, 5-hydroxytryptamine receptor 2C (Homo sapiens, UniProt P28335); assay: Displacement of [3H]mesulergine from human cloned 5HT2C receptor
T4 sequence (P28335 whole entry): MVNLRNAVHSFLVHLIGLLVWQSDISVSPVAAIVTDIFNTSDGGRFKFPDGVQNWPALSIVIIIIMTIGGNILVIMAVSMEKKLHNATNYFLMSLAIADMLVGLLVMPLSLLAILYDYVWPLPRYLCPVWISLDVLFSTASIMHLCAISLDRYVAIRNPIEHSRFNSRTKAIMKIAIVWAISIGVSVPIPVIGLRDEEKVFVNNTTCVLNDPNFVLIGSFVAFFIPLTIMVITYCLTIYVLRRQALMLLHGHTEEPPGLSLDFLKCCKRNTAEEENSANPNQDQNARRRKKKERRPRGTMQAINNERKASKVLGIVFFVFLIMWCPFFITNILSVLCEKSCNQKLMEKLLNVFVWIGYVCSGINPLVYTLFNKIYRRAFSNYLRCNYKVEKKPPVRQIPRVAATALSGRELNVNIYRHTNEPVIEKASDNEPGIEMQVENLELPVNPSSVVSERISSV

[10] = target: T1, 5-hydroxytryptamine receptor 6; assay: Antagonist activity at human cloned 5HT6 receptor expressed in HeLa cells assessed as inhibition of 5-HT-stimulated cAMP accumulation after 20 mins by enzyme-immunoassay; format: functional, cell-based
Method in brief: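 […] and test compounds were added to HBSS (pH 7.4) containing 1 mM MgCl₂, 1 mM CaCl₂ and 1-methyl-3-isobutylxanthine (IBMX) at 100. After 20 min at 37 °C, intracellular cAMP was measured by enzyme immunoassay. Compounds that inhibited 5-HT-stimulated cAMP accumulation were classed as antagonists.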

5-hydroxytryptamine receptor 7, sequence (P34969 whole entry): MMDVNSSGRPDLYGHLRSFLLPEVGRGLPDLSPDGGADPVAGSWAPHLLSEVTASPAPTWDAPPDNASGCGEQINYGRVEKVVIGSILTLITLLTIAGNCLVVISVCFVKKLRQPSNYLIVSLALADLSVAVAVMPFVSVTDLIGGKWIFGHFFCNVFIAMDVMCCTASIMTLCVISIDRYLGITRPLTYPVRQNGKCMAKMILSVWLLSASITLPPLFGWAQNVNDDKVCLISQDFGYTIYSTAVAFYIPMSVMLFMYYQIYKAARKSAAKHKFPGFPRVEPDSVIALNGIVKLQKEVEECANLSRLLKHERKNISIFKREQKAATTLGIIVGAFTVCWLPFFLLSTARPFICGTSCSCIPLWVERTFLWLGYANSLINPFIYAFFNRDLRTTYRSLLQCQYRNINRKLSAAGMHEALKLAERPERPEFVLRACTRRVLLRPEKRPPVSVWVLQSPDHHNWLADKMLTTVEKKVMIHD
T1 sequence (P50406 whole entry): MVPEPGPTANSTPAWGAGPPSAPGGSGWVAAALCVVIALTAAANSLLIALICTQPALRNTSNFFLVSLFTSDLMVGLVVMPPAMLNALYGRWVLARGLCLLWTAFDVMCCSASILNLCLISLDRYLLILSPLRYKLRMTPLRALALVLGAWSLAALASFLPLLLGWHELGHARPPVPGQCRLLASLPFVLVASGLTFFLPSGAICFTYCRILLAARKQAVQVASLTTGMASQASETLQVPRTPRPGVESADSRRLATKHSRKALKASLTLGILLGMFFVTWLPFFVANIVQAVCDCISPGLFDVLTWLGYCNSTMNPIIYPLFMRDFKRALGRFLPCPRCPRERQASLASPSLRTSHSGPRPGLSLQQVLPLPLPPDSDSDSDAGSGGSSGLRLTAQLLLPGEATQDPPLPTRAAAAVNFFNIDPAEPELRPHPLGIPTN
D(2) dopamine receptor, sequence (P14416 whole entry): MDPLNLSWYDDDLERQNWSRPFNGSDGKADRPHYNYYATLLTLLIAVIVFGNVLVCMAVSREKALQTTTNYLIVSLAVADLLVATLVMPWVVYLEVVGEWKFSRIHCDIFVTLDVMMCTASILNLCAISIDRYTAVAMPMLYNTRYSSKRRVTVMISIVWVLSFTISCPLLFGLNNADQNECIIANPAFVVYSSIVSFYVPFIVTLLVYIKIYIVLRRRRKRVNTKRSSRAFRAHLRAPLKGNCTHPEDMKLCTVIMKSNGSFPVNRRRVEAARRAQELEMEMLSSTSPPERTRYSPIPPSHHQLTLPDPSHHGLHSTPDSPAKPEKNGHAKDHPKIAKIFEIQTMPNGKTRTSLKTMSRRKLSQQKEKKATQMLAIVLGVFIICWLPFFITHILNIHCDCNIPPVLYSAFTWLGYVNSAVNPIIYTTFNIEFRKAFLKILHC
D(3) dopamine receptor, sequence (P35462 whole entry): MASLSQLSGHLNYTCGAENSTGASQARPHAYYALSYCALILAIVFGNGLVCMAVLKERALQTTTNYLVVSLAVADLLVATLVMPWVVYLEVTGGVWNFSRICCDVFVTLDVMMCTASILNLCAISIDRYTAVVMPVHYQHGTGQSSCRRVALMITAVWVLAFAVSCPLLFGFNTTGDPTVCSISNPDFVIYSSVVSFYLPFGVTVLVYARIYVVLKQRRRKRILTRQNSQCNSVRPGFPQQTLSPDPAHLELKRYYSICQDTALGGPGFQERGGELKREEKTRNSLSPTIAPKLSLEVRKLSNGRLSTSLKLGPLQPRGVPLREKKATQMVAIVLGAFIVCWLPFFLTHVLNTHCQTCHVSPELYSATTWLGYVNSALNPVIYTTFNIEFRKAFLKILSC
D(1A) dopamine receptor, sequence (P21728 whole entry): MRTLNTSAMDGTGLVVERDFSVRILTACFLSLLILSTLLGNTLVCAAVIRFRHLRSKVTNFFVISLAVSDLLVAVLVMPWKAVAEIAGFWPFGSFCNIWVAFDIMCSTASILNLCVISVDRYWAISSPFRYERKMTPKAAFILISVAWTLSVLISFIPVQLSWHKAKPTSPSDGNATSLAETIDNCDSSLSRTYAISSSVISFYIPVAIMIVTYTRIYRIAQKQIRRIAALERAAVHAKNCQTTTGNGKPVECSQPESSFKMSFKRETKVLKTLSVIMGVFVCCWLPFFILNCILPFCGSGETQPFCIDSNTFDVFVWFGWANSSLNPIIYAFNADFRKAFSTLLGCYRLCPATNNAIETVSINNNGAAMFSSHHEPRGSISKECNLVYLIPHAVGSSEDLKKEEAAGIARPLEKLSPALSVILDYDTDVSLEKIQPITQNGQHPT
5-hydroxytryptamine receptor 2A, sequence (P28223 whole entry): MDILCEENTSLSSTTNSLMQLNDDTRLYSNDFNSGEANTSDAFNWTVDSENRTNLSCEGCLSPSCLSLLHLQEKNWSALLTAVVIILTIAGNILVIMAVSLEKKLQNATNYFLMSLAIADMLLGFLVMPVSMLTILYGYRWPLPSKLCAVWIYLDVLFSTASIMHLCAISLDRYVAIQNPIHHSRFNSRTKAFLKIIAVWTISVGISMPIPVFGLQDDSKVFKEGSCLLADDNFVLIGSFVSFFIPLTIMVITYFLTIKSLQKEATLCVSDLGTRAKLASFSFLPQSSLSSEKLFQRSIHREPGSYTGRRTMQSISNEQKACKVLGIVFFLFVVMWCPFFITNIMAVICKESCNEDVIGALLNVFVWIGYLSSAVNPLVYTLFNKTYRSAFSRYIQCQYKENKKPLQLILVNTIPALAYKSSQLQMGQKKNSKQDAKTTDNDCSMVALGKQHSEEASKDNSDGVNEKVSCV

SMILES: COc1cc(Br)c2c(c1)NC(=O)C(C)(c1ccccc1)C2=O (stereo not drawn)
Ki [1]: 73.2 nM

SMILES: CN(C)c1cc(Cl)c2c(c1)NC(=O)C(C)(c1ccccc1)C2=O (stereo not drawn)
Ki [1]: 715 nM

SMILES: CC1(c2ccccc2)C(=O)Nc2cc(Br)cc(Br)c2C1=O (stereo not drawn)
Ki [1]: 197 nM

SMILES: CC1(c2cccc(OCc3ccccc3)c2)C(=O)Nc2cc(Cl)cc(Cl)c2C1=O (stereo not drawn)
Ki [2]: 170 nM
Ki [3]: > 10000 nM
Ki [4]: > 10000 nM
Ki [1]: 82.4 nM
Ki [5]: 720 nM
Ki [6]: 600 nM
Ki [7]: 120 nM
Ki [8]: > 10000 nM
Ki [9]: > 10000 nM

SMILES: COc1ccc(C2(C)C(=O)Nc3cc(Cl)cc(Cl)c3C2=O)cc1[N+](=O)[O-] (stereo not drawn)
Ki [1]: > 1000 nM

SMILES: CC1(c2ccccc2)C(=O)Nc2cc(Cl)c(Cl)cc2C1=O (stereo not drawn)
Ki [1]: > 1000 nM

SMILES: CC1(c2ccccc2)C(=O)Nc2c(Br)cc(Br)cc2C1=O (stereo not drawn)
Ki [1]: > 1000 nM

SMILES: CC1(c2ccc(O)c([N+](=O)[O-])c2)C(=O)Nc2cc(Cl)cc(Cl)c2C1=O (stereo not drawn)
Ki [1]: > 1000 nM

SMILES: CC1(c2ccc(O)c(Br)c2)C(=O)Nc2cc(Cl)cc(Cl)c2C1=O (stereo not drawn)
Ki [1]: 77.5 nM

SMILES: CC1(c2ccccc2)C(=O)Nc2ccccc2C1=O (stereo not drawn)
Ki [1]: > 1000 nM

SMILES: CCN(CC)c1ccc(C2(C)C(=O)Nc3cc(Cl)cc(Cl)c3C2=O)cc1 (stereo not drawn)
Ki [1]: 9.2 nM

SMILES: CC1(c2ccc(OCc3ccccc3)c(Br)c2)C(=O)Nc2cc(Cl)cc(Cl)c2C1=O (stereo not drawn)
Ki [1]: > 1000 nM

SMILES: CC1(c2ccccc2)C(=O)Nc2cc(Cl)ccc2C1=O (stereo not drawn)
Ki [1]: > 1000 nM

SMILES: COc1cc(Cl)c2c(c1)NC(=O)C(C)(c1ccccc1)C2=O (stereo not drawn)
Ki [1]: 345 nM

SMILES: CC1(c2cccc(O)c2)C(=O)Nc2cc(Cl)cc(Cl)c2C1=O (stereo not drawn)
Ki [2]: > 10000 nM
Ki [3]: > 10000 nM
Ki [4]: > 10000 nM
Ki [1]: 30.1 nM
Ki [5]: > 10000 nM
Ki [6]: > 10000 nM
Ki [7]: 1810 nM
Ki [8]: > 10000 nM
Ki [9]: > 10000 nM

SMILES: CC1(c2ccc([N+](=O)[O-])cc2)C(=O)Nc2cc(Cl)cc(Cl)c2C1=O (stereo not drawn)
Ki [1]: > 1000 nM

SMILES: COc1cc2c(c(OC)c1)C(=O)C(C)(c1ccccc1)C(=O)N2 (stereo not drawn)
Ki [1]: 728 nM

SMILES: COc1ccc(NS(=O)(=O)c2sc3ccc(Cl)cc3c2C)cc1N1CCNCC1
Ki [3]: 130 nM
Ki [5]: 1740 nM
Ki [7]: 120 nM
Ki [8]: 460 nM
Ki [9]: 530 nM

SMILES: CNc1cc(NS(=O)(=O)c2ccc(N)cc2)cc(NC)n1
Ki [1]: 512 nM

SMILES: CC1(c2ccccc2)C(=O)Nc2cc(Cl)cc(Cl)c2C1=O (racemic)
Ki [2]: > 10000 nM
Ki [3]: > 10000 nM
Ki [4]: > 10000 nM
Ki [1]: 54.7 nM
Ki [5]: > 10000 nM
Ki [6]: > 10000 nM
Ki [7]: > 10000 nM
Ki [8]: > 10000 nM
Ki [9]: > 10000 nM

More lines, now with the values ahead:

Ki [1]: 877 nM
SMILES: CC1(c2ccc(Cl)cc2)C(=O)Nc2cc(Cl)cc(Cl)c2C1=O (stereo not drawn)

Ki [1]: 346 nM
SMILES: CN(C)c1ccc(C2(C)C(=O)Nc3cc(Cl)cc(Cl)c3C2=O)cc1 (stereo not drawn)

Ki [1]: 952 nM
SMILES: CC1(c2ccc(I)cc2)C(=O)Nc2cc(Cl)cc(Cl)c2C1=O (stereo not drawn)

Ki [1]: 28.3 nM
SMILES: CCNc1ccc(C2(C)C(=O)Nc3cc(Cl)cc(Cl)c3C2=O)cc1 (stereo not drawn)

Ki [1]: 147 nM
SMILES: COc1ccc(C2(C)C(=O)Nc3cc(Cl)cc(Cl)c3C2=O)cc1 (stereo not drawn)

Ki [2]: > 10000 nM
IC50 [10]: 615 nM
Ki [3]: > 10000 nM
Ki [4]: > 10000 nM
Ki [1]: 12.3 nM
Ki [5]: > 10000 nM
Ki [6]: > 10000 nM
Ki [7]: > 10000 nM
Ki [8]: > 10000 nM
Ki [9]: > 10000 nM
SMILES: CC1(c2ccc(O)cc2)C(=O)Nc2cc(Cl)cc(Cl)c2C1=O (stereo not drawn)

Ki [1]: 156 nM
SMILES: CC1(c2ccc(N)cc2)C(=O)Nc2cc(Cl)cc(Cl)c2C1=O (stereo not drawn)

Ki [1]: 293 nM
SMILES: COc1ccc([C@]2(C)C(=O)Nc3cc(Cl)cc(Cl)c3C2=O)cc1

Ki [1]: 893 nM
SMILES: COc1ccc([C@@]2(C)C(=O)Nc3cc(Cl)cc(Cl)c3C2=O)cc1

Ki [1]: 257 nM
SMILES: CNc1ccc(C2(C)C(=O)Nc3cc(Cl)cc(Cl)c3C2=O)cc1 (stereo not drawn)

Ki [1]: 304 nM
SMILES: CC1(c2ccc(Br)cc2)C(=O)Nc2cc(Cl)cc(Cl)c2C1=O (stereo not drawn)
